The values that follow come from ChEMBL document CHEMBL1125825, “Hydrophobicity parameters for platinum complexes” (J Med Chem, 1991).

A short description of data set [1]: Partition coefficient (logP). In kind it is physicochemical. Conditions: octanol/water. A digest of the protocol: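 Octanol/water shake-flask partitioning used equal phase volumes shaken at 300 agitations/min at 37 °C. Phases were separated at various times, and Pt in each phase was measured by graphite-furnace atomic absorption. P is the octanol Pt concentration divided by the aqueous Pt concentration, reported as log P, with the mean ± range of 6-10 independent experiments.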

In a further data set the test system is P388. Briefly: Optimal dose evaluated for antitumor activity against P388 murine leukemia cells in female DBA/2 mice. It is filed as functional, cell-based. The conditions noted are these: Mus musculus. A digest of the protocol: (§1)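 P388 murine leukemia model in female DBA/2 mice given 10^6 cells on day 0. A single treatment was given on day 1 with the platinum complex freshly dissolved in 0.4% Klucel. T/C is the median survival time of treated mice relative to untreated controls.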

For the next data set, the species on record is Mus musculus. Briefly: Median survival time of treated mice with respect to untreated controls. In kind it is functional, organism-based. A digest of the protocol: as §1

With CISPLATIN [listing 1 of 2 here], the logP in data set [1] is listed as -2.19.

As to CISPLATIN [listing 2 of 2 here], the Optimal dose in the data set with P388 was 27 µmol/kg. Further, in the data set filed under Mus musculus, the T/C was determined as 200%.

Consider “cis-di-amonium, di-nitarte platinum (II) [listing 1 of 2 here]”, for which, in data set [1], the logP is listed as -3.36.

In turn, “cis-di-amonium, di-nitarte platinum (II) [listing 2 of 2 here]” yielded an Optimal dose in the data set with P388 of 3.5 µmol/kg. For the same substance, the T/C in the data set listed under Mus musculus worked out at 123%.

Substance “cis-di-cyclobutyleamino,di-chloro platinum (II) [listing 1 of 2 here]” yielded a logP in data set [1] of 0.36.

With “cis-di-cyclobutyleamino,di-chloro platinum (II) [listing 2 of 2 here]”, the Optimal dose in the data set with P388 came out at 147 µmol/kg. For the same substance, the T/C in the data set filed under Mus musculus came out at 199%.

“cis-di-cycloheptylamino,di-nitrate platinum (II) [listing 1 of 2 here]”: the logP in data set [1] was -0.35.

In the case of “cis-di-cycloheptylamino,di-nitrate platinum (II) [listing 2 of 2 here]”, the Optimal dose with P388 turned out to be 92 µmol/kg. This substance yielded a T/C in the data set filed under Mus musculus of 133%.

With “cis-di-cyclohexylamino,di-nitrate platinum (II) [listing 1 of 2 here]”, the logP in data set [1] is listed as -0.91.

As to “cis-di-cyclohexylamino,di-nitrate platinum (II) [listing 2 of 2 here]”, the Optimal dose in the data set on P388 came to 97 µmol/kg. The substance also had a T/C in the data set filed under Mus musculus of 173%.

Turning to “cis-di-cyclopentylamino, dichloro platinum (II) [listing 1 of 2 here]”, the logP in data set [1] worked out at 0.81.

In the data set on P388, “cis-di-cyclopentylamino, dichloro platinum (II) [listing 2 of 2 here]” registered an Optimal dose of 572 µmol/kg. For the same substance, the T/C in the data set listed under Mus musculus amounted to 172%.

With “cis-di-cyclopentyleamino,di-nitrate platinum (II) [listing 1 of 2 here]”, in data set [1], the logP is reported as -1.14.

As for “cis-di-cyclopentyleamino,di-nitrate platinum (II) [listing 2 of 2 here]”, the Optimal dose with P388 came to 51 µmol/kg. In addition, the T/C in the data set listed under Mus musculus was found to be 193%.

On to “cis-di-isopropyleamino,dichloro platinum (II)”, for which, in data set [1], the logP is -0.32.

On to “cis-di-methylamino, di-nitrate platinum (II) [listing 1 of 2 here]”, for which the logP in data set [1] is recorded as -3.28.

In turn, “cis-di-methylamino, di-nitrate platinum (II) [listing 2 of 2 here]” registered an Optimal dose in the data set on P388 of 26 µmol/kg. Further, the T/C in the data set listed under Mus musculus was 161%.

For the substance “cis-di-methylamino,di-chloro platinum (II) [listing 1 of 2 here]”, the log partition coefficient (logP) in data set [1] is -1.68.

In turn, “cis-di-methylamino,di-chloro platinum (II) [listing 2 of 2 here]” showed an Optimal dose in the data set with P388 of 76 µmol/kg. The same substance registered a T/C in the data set filed under Mus musculus of 175%.

Turning to “cis-di-pyridinium (4-acetyle),di-nitrate platinum (II)”, the logP in data set [1] was -1.41.

Consider “cis-di-pyridinium (4-chloro),di-nitrate platinum (II) [listing 1 of 2 here]”, for which the logP in data set [1] is given as -1.06.

“cis-di-pyridinium (4-chloro),di-nitrate platinum (II) [listing 2 of 2 here]” came in with an Optimal dose with P388 of 183 µmol/kg. This substance also showed a T/C in the data set filed under Mus musculus of 130%.

Consider “cis-di-pyridinium (4-diaminomethane),di-nitrate platinum (II) [listing 1 of 2 here]”, for which, in data set [1], the logP is listed as -0.83.

Consider “cis-di-pyridinium (4-diaminomethane),di-nitrate platinum (II) [listing 2 of 2 here]”, for which the Optimal dose in the data set with P388 stood at 495 µmol/kg. This substance gave a T/C in the data set filed under Mus musculus of 110%.

For the substance “cis-di-pyridinium (4-methanol),di-nitrate platinum (II)”, in data set [1], the logP is recorded as -2.13.

“cis-di-pyridinium,dinitrate platinum (II) [listing 1 of 2 here]”: the logP in data set [1] was -1.59.

In the data set on P388, “cis-di-pyridinium,dinitrate platinum (II) [listing 2 of 2 here]” displayed an Optimal dose of 105 µmol/kg. For the same substance, the T/C in the data set filed under Mus musculus was 125%.

For orientation: logP means the decadic logarithm of the partition coefficient of the neutral form, usually between octanol and water. A high value points to a more lipophilic compound. One may read the T/C as the result in the treated group divided by that in the control group, in per cent.
